Values belong to the compound of their own block, whether it stands above or below them. The source made the active and inactive calls.
Experiments:
[1] = Solubility in PBS solution by nephelometry; assay type: physicochemical
Procedure, shortened: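 Maximum soluble concentration in PBS, determined by nephelometry.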

[2] = Toxicity in iv dosed BALB/c mouse; assay type: organism-based; conditions: in vivo
Procedure, shortened: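 Maximum tolerated dose in BALB/c mice (SPF, 18−22 g, 6−8 weeks, half female and half male). Graded doses given intravenously, n = 4 per dose. Survival and adverse effects recorded every other day after dosing. MTD defined as the largest dose given before one death occurs.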

[3] = test system: K562; assay: Antiproliferative activity against human K562 cells assessed as inhibition of cell proliferation after 48 hrs by MTT assay; assay type: functional, cell-based; conditions: K562, 48 h
Procedure, shortened: (§1)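 Cells grown at 37 °C in humidified 5% CO2. K562, C26 and HCT lines in RPMI-1640; other lines in DMEM; both media with 10% FBS, penicillin and streptomycin. 1000 cells/well seeded, incubated overnight, then compound at various doses for 48 h. MTT added for 4 h, formazan dissolved in DMSO, absorbance read at 590 nm. IC50 from dose–response curves, mean ± SEM of at least three independent experiments.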

[4] = test system: A-375; assay: Antiproliferative activity against human A375 cells assessed as inhibition of cell proliferation after 48 hrs by MTT assay; assay type: functional, cell-based; conditions: A-375, 48 h; procedure, shortened: as §1
[5] = test system: HepG2; assay: Antiproliferative activity against human HepG2 cells assessed as inhibition of cell proliferation after 48 hrs by MTT assay; assay type: functional, cell-based; procedure, shortened: as §1
[6] = test system: MCF7; assay: Antiproliferative activity against human MCF7 cells assessed as inhibition of cell proliferation after 48 hrs by MTT assay; assay type: functional, cell-based; conditions: MCF7, 48 h; procedure, shortened: as §1
[7] = Antiproliferative activity against taxol resistant human […] cells assessed as inhibition of cell proliferation after 48 hrs by MTT assay; assay type: functional, cell-based; conditions: A2780, 48 h; procedure, shortened: as §1
[8] = Antitumor activity against mouse C26 cells xenografted in Balb/C mouse assessed as tumor mass changes at 5 mg/kg, iv dosed every 4 days for 4 days; assay type: functional
Procedure, shortened: (§2)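 Female Balb/c or athymic nude mice, 5–6 weeks old. 5 × 10^6 cells in HBSS implanted sc in the right flank/armpit. Treatment began at tumor volume 100 mm3, 6 mice per group; vehicle was 2.5% Tween-80 and 2.5% ethanol. Tumor volume (π/6 × L × W²) and body weight measured every 2 days. Inhibition = (1 − treated/control tumor weight) × 100%.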

[9] = Antiproliferative activity against human DLD1 cells assessed as inhibition of cell proliferation after 48 hrs by MTT assay; assay type: functional, cell-based; conditions: DLD-1, 48 h; procedure, shortened: as §1
[10] = Antiproliferative activity against taxol resistant human HCT8 cells assessed as inhibition of cell proliferation after 48 hrs by MTT assay; assay type: functional, cell-based; conditions: HCT-8, 48 h; procedure, shortened: as §1
[11] = Antiproliferative activity against human A2780S cells assessed as inhibition of cell proliferation after 48 hrs by MTT assay; assay type: functional, cell-based; conditions: A2780, 48 h
Procedure, shortened: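 Cells grown in DMEM with 10% FBS, penicillin/streptomycin at 37 °C, 5% CO2. 1000 cells/well seeded, incubated overnight, then exposed to various doses for 48 h. MTT added for 4 h, formazan dissolved in DMSO, absorbance read at 590 nm. IC50 = concentration inhibiting proliferation by 50%, mean ± SEM of dose–response curves from at least three independent experiments.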

[12] = test system: NCI-H358; assay: Antiproliferative activity against human NCI-H358 cells assessed as inhibition of cell proliferation after 48 hrs by MTT assay; assay type: functional, cell-based; conditions: NCI-H358, 48 h; procedure, shortened: as §1
[13] = test system: U-251; assay: Antiproliferative activity against human U251 cells assessed as inhibition of cell proliferation after 48 hrs by MTT assay; assay type: functional, cell-based; conditions: U-251, 48 h; procedure, shortened: as §1
[14] = Antiproliferative activity against human HCT15 cells assessed as inhibition of cell proliferation after 48 hrs by MTT assay; assay type: functional, cell-based; conditions: HCT-15, 48 h; procedure, shortened: as §1
[15] = test system: Mus musculus; assay: Toxicity in cisplatin-resistant human […] cells xenografted Balb/C mouse assessed as body weight changes at 5 mg/kg, iv dosed every 4 days for 4 days; assay type: organism-based, A2780cisR; design: dose 5 mg/kg, route intravenous; conditions: in vivo, 96 h
Procedure, shortened: (§3)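 Xenografts: 5 × 10^6 tumour cells injected sc in right armpit/flank of 5−6-week-old female mice; at 100 mm3 tumour volume, randomized (6 per group) and dosed in vehicle of 2.5% Tween-80 and 2.5% ethanol; body weights and caliper tumour volumes recorded every 2 days, toxicity signs and mortality daily.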

[16] = test system: Mus musculus; assay: Toxicity in cisplatin-resistant human […] cells xenografted Balb/C mouse assessed as mortality level at 5 mg/kg, iv dosed every 4 days for 4 days; assay type: organism-based, A2780cisR; design: dose 5 mg/kg, route intravenous; conditions: in vivo, 96 h
Procedure, shortened: (§4)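 Female Balb/C or athymic nude mice, 5−6 weeks old, implanted sc in the right flank/armpit with 5 × 10^6 cells in HBSS. Once tumors reached 100 mm3, mice were randomized (6 per group) and dosed with vehicle (2.5% Tween-80, 2.5% ethanol) or drug. Toxicity signs and mortality observed daily. Body weight and caliper tumor volume measured every 2 days.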

[17] = Antiproliferative activity against mouse C26 cells assessed as inhibition of cell proliferation after 48 hrs by MTT assay; assay type: functional, cell-based; conditions: C26, 48 h; procedure, shortened: as §1
[18] = test system: Mus musculus; assay: Toxicity in mouse C26 cells xenografted Balb/C mouse assessed as mortality level at 5 mg/kg, iv dosed every 4 days for 4 days; assay type: organism-based; design: dose 5 mg/kg, route intravenous; conditions: in vivo, 96 h; procedure, shortened: as §4
[19] = test system: Mus musculus; assay: Toxicity in mouse C26 cells xenografted Balb/C mouse assessed as body weight changes at 5 mg/kg, iv dosed every 4 days for 4 days; assay type: organism-based; design: dose 5 mg/kg, route intravenous; conditions: in vivo, 96 h; procedure, shortened: as §3
[20] = Antitumor activity against cisplatin-resistant human […] cells xenografted in Balb/C mouse assessed as tumor mass changes at 5 mg/kg, iv dosed every 4 days for 4 days; assay type: functional, A2780cisR; procedure, shortened: as §2
[21] = test system: AGS; assay: Antiproliferative activity against human AGS cells assessed as inhibition of cell proliferation after 48 hrs by MTT assay; assay type: functional, cell-based; procedure, shortened: as §1
[22] = target: T1, Tubulin (Homo sapiens) (UniProt P68371+Q9H4B7+P0DPH7+P68366+Q13509+Q71U36+P04350+Q3ZCM7+P07437+P68363+Q9BQE3+Q6PEY2+Q13885+Q9BVA1+Q9BUF5); assay: Inhibition of tubulin (unknown origin) polymerization pre-incubated for 5 mins by spectrophotometry; assay type: protein-complex assay
[23] = target: T1, Tubulin (Homo sapiens); assay: Inhibition of tubulin polymerization in human HepG2 cells assessed as spindle formation alterations at 1 uM after 24 hrs by immunofluorescence assay; assay type: cell-based
Procedure, shortened: (§5)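 HepG2 cells seeded overnight, then given 1 μM compound or DMSO for 24 h; methanol-fixed, blocked 45 min in 5% BSA/PBS, α-tubulin primary antibody overnight at 4 °C, fluorescent secondary 1 h, DAPI nuclear counterstain; microtubules and spindles imaged by fluorescence microscopy.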

[24] = target: T1, Tubulin (Homo sapiens); assay: Inhibition of tubulin polymerization in human HepG2 cells assessed as microtubule polymerization alterations at 1 uM after 24 hrs by immunofluorescence assay; assay type: cell-based; procedure, shortened: as §5
[25] = test system: HUVEC; assay: Antivascular activity in HUVECs assessed as disruption of capillary-like tubes at 50 to 500 nM incubated for 6 hrs by matrigel based tube formation assay; assay type: functional, cell-based; conditions: Homo sapiens
Procedure, shortened: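 HUVECs (2−4 × 10^4) in DMEM seeded on Matrigel polymerized at 37 °C for 30 min. Treated with 50, 100 or 500 nM compound or vehicle at 37 °C. Capillary networks photographed after 6 h and quantified; significance by t-test.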

[26] = target: T1, Tubulin (Homo sapiens); assay: Inhibition of tubulin polymerization in human HepG2 cells assessed as multiple tubulin bundles at 1 uM after 24 hrs by immunofluorescence assay; assay type: cell-based; procedure, shortened: as §5
[27] = test system: HUVEC; assay: Antivascular activity in HUVECs assessed as inhibition of cell migration incubated for 20 hrs by phase contrast microscopy based wound healing migration assay; assay type: functional; conditions: Homo sapiens
Procedure, shortened: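 HUVECs grown to confluence in DMEM, then serum-starved for 16 h. Monolayer scratched with a pipet tip and washed with PBS. Serum-free DMEM with vehicle or 50, 100 or 500 nM compound added. Imaged after 20–24 h; migrated cells counted manually and expressed relative to vehicle wells; t-test.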

[28] = target: T1, Tubulin (Homo sapiens); assay: Inhibition of tubulin polymerization in human HepG2 cells assessed as abnormal mitotic spindles at 1 uM after 24 hrs by immunofluorescence assay; assay type: cell-based; procedure, shortened: as §5
[29] = Antiproliferative activity against human HCT116 cells assessed as inhibition of cell proliferation after 48 hrs by MTT assay; assay type: functional, cell-based; conditions: HCT-116, 48 h
[30] = Antiproliferative activity against human ES2 cells assessed as inhibition of cell proliferation after 48 hrs by MTT assay; assay type: functional, cell-based; conditions: ES-2, 48 h

- IC50 [3]: 890 nM
- IC50 [4]: 700 nM
- IC50 ([5]; Homo sapiens, HepG2, 48 h): 280 nM
SMILES: COc1ccc(/C=C/C(=O)c2ccc(OC)c3c2OC(C)(C)C=C3)cc1NC(=O)CN

- IC50 [3]: 1860 nM
- IC50 [4]: 790 nM
- IC50 ([5]; Homo sapiens, HepG2, 48 h): 970 nM
SMILES: COc1ccc(/C=C/C(=O)c2ccc(OC)c3c2OC(C)(C)C=C3)cc1NCc1ccccc1

- IC50 [3]: > 2000 nM
- IC50 [4]: > 2000 nM
- IC50 ([5]; Homo sapiens, HepG2, 48 h): > 2000 nM
SMILES: CNc1cc(/C=C/C(=O)c2ccc(OC)c3c2OC(C)(C)C=C3)ccc1OC

- IC50 [3]: > 2000 nM
- IC50 [4]: > 2000 nM
- IC50 ([5]; Homo sapiens, HepG2, 48 h): > 2000 nM
SMILES: COc1ccc(/C=C/C(=O)c2ccc(OC)c3c2OC(C)(C)C=C3)cc1NCCN1CCOCC1

- IC50 [3]: 800 nM
- IC50 [4]: 920 nM
- IC50 ([5]; Homo sapiens, HepG2, 48 h): 910 nM
SMILES: CCC(=O)Nc1cc(/C=C/C(=O)c2ccc(OC)c3c2OC(C)(C)C=C3)ccc1OC

- IC50 [3]: > 2000 nM
- IC50 [4]: 2000 nM
- IC50 ([5]; Homo sapiens, HepG2, 48 h): > 2000 nM
SMILES: COc1ccc(/C=C/C(=O)c2ccc(OC)c3c2OC(C)(C)C=C3)cc1NS(=O)(=O)Cc1ccccc1

- IC50 [3]: 1580 nM
- IC50 [4]: 1600 nM
- IC50 ([5]; Homo sapiens, HepG2, 48 h): 1640 nM
SMILES: C#CCNc1cc(/C=C/C(=O)c2ccc(OC)c3c2OC(C)(C)C=C3)ccc1OC

- IC50 [3]: > 2000 nM
- IC50 [4]: > 2000 nM
- IC50 ([5]; Homo sapiens, HepG2, 48 h): > 2000 nM
SMILES: COc1ccc(/C=C/C(=O)c2ccc(OC)c3c2OC(C)(C)C=C3)cc1NS(=O)(=O)c1ccc(C)cc1

Further lines, the compound ahead of its results:

SMILES: COc1ccc(/C=C/C(=O)c2ccc(OC)c3c2OC(C)(C)C=C3)cc1N.O=S(=O)(O)O
- solubility kinetic [1]: 58 µg/mL
- MTD [2]: 200 mg/kg

SMILES: CC(=O)O[C@H]1C(=O)[C@@]2(C)[C@H]([C@H](OC(=O)c3ccccc3)[C@]3(O)C[C@H](OC(=O)[C@H](O)[C@@H](NC(=O)c4ccccc4)c4ccccc4)C(C)=C1C3(C)C)[C@]1(OC(C)=O)CO[C@@H]1C[C@@H]2O [PACLITAXEL]
- IC50 [6]: 132 nM
- IC50 [7]: 107 nM
- Activity [8]: 76%
- IC50 [9]: 16 nM
- IC50 [10]: 266 nM
- IC50 [11]: 4 nM
- IC50 [12]: 2 nM
- IC50 [13]: 23 nM
- IC50 [14]: 24 nM
- Activity [15]: -5.6%
- IC50 ([5]; Homo sapiens, HepG2, 48 h): 38 nM
- Activity [16]: Non-toxic
- IC50 [17]: 210 nM
- Activity [18]: Non-toxic
- Activity [19]: -3.7%
- Activity [20]: 69%
- IC50 [21]: 8 nM

SMILES: COc1ccc(/C=C/C(=O)c2ccc(OC)c3c2OC(C)(C)C=C3)cc1N.CS(=O)(=O)O
- solubility kinetic [1]: 50 µg/mL
- IC50 ([5]; hepg2): 10 nM

SMILES: COc1ccc(/C=C/C(=O)c2ccc(OC)c3c2OC(C)(C)C=C3)cc1N
- inhibition [22]: Dose-dependent effect
- inhibition [23]: Active
- inhibition [24]: Active
- inhibition [25]: Dose-dependent effect
- inhibition [26]: Active
- inhibition [27]: Dose-dependent effect
- inhibition [28]: Active

SMILES: COc1ccc(/C=C/C(=O)c2ccc(OC)c3c2OC(C)(C)C=C3)cc1N.O=C(O)/C=C\C(=O)O
- solubility kinetic [1]: 47 µg/mL
- IC50 ([5]; hepg2): 12 nM

SMILES: COc1cc2c(c(OC)c1OC)-c1ccc(OC)c(=O)cc1[C@@H](NC(C)=O)CC2 [COLCHICINE]
- IC50 [6]: 58 nM
- IC50 [3]: 16 nM
- IC50 [4]: 12 nM
- IC50 [9]: 11 nM
- IC50 [29]: 15 nM
- IC50 [11]: 4 nM
- IC50 [12]: 4 nM
- IC50 [13]: 20 nM
- IC50 [14]: 16 nM
- IC50 [30]: 18 nM
- IC50 ([5]; Homo sapiens, HepG2, 48 h): 42 nM
- IC50 [17]: 344 nM
- IC50 [21]: 9 nM

Reference: ChEMBL document CHEMBL3351994, “Synthesis and biological evaluation of novel millepachine derivatives as a new class of tubulin polymerization inhibitors” (J Med Chem, 2014)
